A selection: hits, their analogues and other compounds. The true share with any hit is near 2.5%.
TDP2 absorb: blocks human TDP2 phosphodiesterase activity. O95551. recombinant TDP2, T5PNP hydrolysis, p-nitrophenol absorbance 415 nm. inhibition, % at 12.8 µM. hit rate 0.34% among 370,000. AID 720702;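 active means inhibition above the mean of all tested compounds plus 3 SD, set per campaign, cut at about 25% in these data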;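 further: 0% = DMSO with enzyme and 100% = buffer with substrate but no TDP2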
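System: recombinant human TDP2 / Amount: 120 nM TDP2 per well / Also added: 5 mM T5PNP chromogenic substrate / Doses: 12.8 µM single point, 1% DMSO / Incubation: 2 h at 37 °C / Detection: p-Nitrophenol epi absorbance / Evaluation: % inhibition relative to enzyme-containing and enzyme-free wells / Repeats: singlicate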
E coli Lon inh: inhibits E. coli Lon protease; P0A9M0; purified E. coli Lon protease, fluorescence polarization; inhibition, % at 7.94 µM; hit rate 0.42% among 360,000; AID 602123; in the data active means inhibition above about 13%, passing the limit was not always enough;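 further: 0% = enzyme with probe and DMSO and 100% = no enzyme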
Target sequence (P0A9M0 whole entry, looked up): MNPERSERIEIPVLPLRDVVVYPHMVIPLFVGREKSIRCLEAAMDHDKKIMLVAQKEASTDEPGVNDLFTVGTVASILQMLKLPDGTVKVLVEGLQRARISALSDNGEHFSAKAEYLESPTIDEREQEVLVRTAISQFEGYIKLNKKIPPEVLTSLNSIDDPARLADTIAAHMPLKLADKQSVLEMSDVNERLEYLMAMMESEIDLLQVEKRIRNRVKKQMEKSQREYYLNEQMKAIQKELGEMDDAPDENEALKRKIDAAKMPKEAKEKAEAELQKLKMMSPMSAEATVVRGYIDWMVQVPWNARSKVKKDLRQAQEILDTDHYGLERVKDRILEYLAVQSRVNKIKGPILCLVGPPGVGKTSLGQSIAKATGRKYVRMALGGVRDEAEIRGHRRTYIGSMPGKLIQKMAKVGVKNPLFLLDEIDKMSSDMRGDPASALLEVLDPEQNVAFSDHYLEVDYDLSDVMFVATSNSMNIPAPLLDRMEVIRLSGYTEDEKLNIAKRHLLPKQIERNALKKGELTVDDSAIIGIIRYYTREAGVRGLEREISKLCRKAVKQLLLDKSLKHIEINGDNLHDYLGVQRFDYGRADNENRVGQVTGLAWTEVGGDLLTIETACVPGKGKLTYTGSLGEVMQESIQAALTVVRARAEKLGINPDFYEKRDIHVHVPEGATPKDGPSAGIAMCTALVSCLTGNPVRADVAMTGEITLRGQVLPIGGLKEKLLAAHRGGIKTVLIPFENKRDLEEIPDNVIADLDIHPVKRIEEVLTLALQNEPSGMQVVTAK
PRMT1 FP inh: PRMT1 (human) inhibition, primary screen | recombinant PRMT1, activity-based probe fluorescence polarization | hit rate 1.3% among 370,000 | Q99873 | AID 652257 | inhibition, % at 2.79 µM;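 active means inhibition above about 21% made by adding two undisclosed values, limit read from the data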
PAD4 inh: blocks human protein arginine deiminase 4; Q9UM07; recombinant PAD4, RCA probe fluorescence polarization; inhibition, % at 6.36 µM; hit rate 0.41% among 330,000; AID 485272;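 active means percent inhibition above a cutoff equal to the mean of all tested compounds plus 3 SD, cut at about 15% in these data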;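 further: 0% = PAD4 with RCA probe and DMSO and 100% = probe without PAD4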
GSTO1 counter: counter-screen for RBBP9 inhibitors: inhibitors of human GSTO1; P78417; recombinant GSTO1, activity-based probe fluorescence polarization; inhibition, % at 5.96 µM; hit rate 1.1% among 300,000; AID 1974;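 active means inhibition above the campaign mean inhibition plus 3 SD, cut at about 35% in these data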;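 further: 0% = GSTO1-1 with DMSO and 100% = wells lacking GSTO1-1 enzyme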
An asterisk follows results filed as active; nt = no result shown; ! = not confirmed by another sample.

SMILES	TDP2 absorb	E coli Lon inh	PRMT1 FP inh	PAD4 inh	GSTO1 counter
NS(=O)(=O)c1ccc(N=Nc2c[nH]c(=O)c(O)c2)cc1	23	23	27*	3	64*
CN(C)C(=O)NCCCC#Cc1ccccc1	-10	nt	2	nt	nt
CCOC(=O)C1(C(=O)OCC)C(C)CC(=O)N1c1ccccc1OC (stereo unspecified)	1	1	1	nt	nt
Fc1ccccc1-c1n[nH]c(=S)n1/N=C/c1c[nH]c2ccccc12	-10	0	24*	0	-7
COc1ccc(C(=O)NCC(=O)N=Nc2c(O)n(Cc3ccccc3)c3ccccc23)cc1OC	-2	-2	-1	2	5
O=S(=O)(c1ccc(NC(=S)NC23CC4CC(CC(C4)C2)C3)cc1)N1CCCCC1	6	-9	-5	nt	nt
Cc1ccccc1Cn1nnc2c1C(=O)c1ccccc1C2=O	6	1	-3	-9	38*
COc1ccc(C(CC(=O)c2ccc(C)cc2)Sc2ccccc2N)cc1 (stereo unspecified)	3	-2	24*	nt	nt
COC(=O)CCC(=O)OC1(C)C(=O)C2=CN(c3ccc(OC)cc3)C(c3ccc(OC)cc3)=CC2=C(Br)C1=O (stereo unspecified)	nt	-4	nt	-28	36*
CN1CCN(S(=O)(=O)c2ccc(NC(=O)COc3ccccc3)cc2)CC1	4	-1	0	4	-1
CC1(C)CC(=O)C=C(NNC(=O)c2ccc(N)cc2)C1	5	-5	1	2	3
Oc1ccc(Nc2ccc3ccccc3c2)cc1	-12	-13	17	nt	nt
CCN(C(=O)/C=C/c1ccc(OC)cc1)C1CCS(=O)(=O)C1 (stereo unspecified)	7	5	1	-2	0
O=c1c2ccccc2sn1-c1cc(S(=O)(=O)N2CCOCC2)ccc1N1CCOCC1	2	6	88*	7	-1
CC(=O)Nc1ccc(S(=O)(=O)NCCSCc2ccccc2Cl)cc1	8	0	-1	-2	54*
O=C(O[C@@H]1OC2COC(=O)c3cc(O)c(O)c(O)c3-c3c(cc(O)c(O)c3O)C(=O)O[C@@H]([C@H]1O)[C@@H]2O)c1cc(O)c(O)c(O)c1	nt	33*	nt	10	73*
Cc1ccc2c(c1)N(C(=O)CSc1nncn1C)C(C)(C)c1ssc(=S)c1-2	-28	-4	29*	13	-4
COc1ccc(C2C3=C(N=C4SCC(=O)N42)c2ccccc2CC3)cc1 (stereo unspecified)	0	4	24*	-1	0
O=C(Nc1ccc2nc(-c3ccco3)c(-c3ccco3)nc2c1)N1CCN(c2ccccn2)CC1	12	10	48*	1	33
COC(=O)[C@H]1C[C@@]2(C#N)c3ccccc3N(C(=O)OC(C)(C)C)[C@H]2N1C(=O)OC(C)(C)C	-3	nt	-1	nt	nt
Oc1ccc(/C=N/N2CCN(C3c4ccccc4-c4ccccc43)CC2)cc1O	-11	4	4	8	44*
O=C(O)c1[nH]c2ccccc2c1C(c1cc(Br)ccc1O)c1c(C(=O)O)[nH]c2ccccc12	-5	4	2	-3	59*
COc1ccc(/C=C/C(=O)OCC(=O)NC2CCCC2)c(OC)c1	-16	-8	1	-3	nt
CC[C@]12c3[nH]c4cc(-c5ccco5)ccc4c3CCN1C(=O)[C@@H](CC(=O)NC/C=C(\C)CCC=C(C)C)C[C@@H]2C(=O)N1CCN(C(=O)C2CC2)CC1	-3	-8	23*	-8	nt
CC(=O)O[C@H]1C=C[C@@H](C#Cc2ccc(C(C)(C)C)cc2)O[C@@H]1COC(=O)Nc1ccccc1	-3	nt	7	nt	nt
SMILES	TDP2 absorb	E coli Lon inh	PRMT1 FP inh	PAD4 inh	GSTO1 counter
Cc1nnc(SCC2=C(C(=O)O)N3C(=O)C(NC(=O)Cc4ccccc4)C3SC2)s1 (stereo unspecified)	0	-6	25*	-1	nt
COC[C@H]1CCCN1c1cccc2c1S(=O)(=O)N(C1CC1)CC[C@@H](C)O2	3	nt	4	nt	nt
Cc1ccc(NC(=O)C2CCCN(c3nnc(-n4cccc4)s3)C2)cc1C (stereo unspecified)	-7	nt	7	nt	nt
COc1ccc(N=c2ssnc2Cl)cc1	nt	-9	nt	3	8
COC(=O)[C@]12C[C@H](CC(=O)NCC3CCCCC3)C(=O)N(Cc3cccc4ccccc34)C1=C[C@H](C1CCCC1)O[C@@H]2C	-8	nt	4	nt	nt
Cc1nn(-c2ccccc2)c2sc(C(=O)N3CCN(Cc4ccc(F)cc4)CC3)cc12	2	nt	4	nt	nt
Cc1ccc(-c2cc(-c3nnc(SCC(=O)Nc4ccccc4-c4ccccc4)n3N)[nH]n2)cc1	7	nt	-3	nt	nt
C[C@@H]1COc2cc(N3CCSCC3)ccc2S(=O)(=O)N1	-1	0	-1	nt	nt
CCOc1cc(C)c(S(=O)(=O)NC2CC(C)(C)NC(C)(C)C2)cc1C	11	-10	0	-3	37*
O=C(NCc1cccc(Cl)c1)C1Cc2c(-c3ccc(Cl)cc3)ccnc2O1 (stereo unspecified)	-10	-2	8	nt	nt
Cc1ccc(C)c(NC(=O)CSc2c(C)n[nH]c2C)c1	12	-3	5	-3	-1
COc1ccccc1-c1cccc2c3c([nH]c12)[C@@H]1C[C@H]2[C@@H](CN1CC3)[C@H](C)ON2C	7	nt	1	nt	nt
COc1cc(N2C(=O)C=CC2=O)c(OC)cc1Cl	10	1	90*	-4	8
COc1ccc(/C(O)=C2/C(=O)C(=O)N(Cc3ccco3)C2c2cccs2)cc1 (stereo unspecified)	0	-8	24*	-5	0
CC1=NN(c2ccccc2)C(=O)C1=Cc1ccccc1	73*	13	0	nt	nt
CC(/C=C/c1ccco1)=N\NC(=O)c1cccnc1	10	-2	7	-4	11
CCOC(=O)c1[nH]c(=S)n(Cc2ccccc2)c1C(=O)OCC	-7	-10	7	nt	nt
CC(C)C[C@@H]1COc2cc(Br)ccc2S(=O)(=O)N1Cc1cn(Cc2ccc(Br)cc2)nn1	-9	nt	-1	nt	nt
O=C1c2ccccc2C(=O)c2c(Nc3ccc(CCO)cc3)ccc(O)c21	4	6	-1	5	39*
O=C(O)C1CSC(c2ccc3c(c2)OCO3)N1 (stereo unspecified)	-15	-9	27*	2	-1
CCCn1cc(CN2CCC(N3CCC(C(=O)N4CCOCC4)CC3)CC2)c(C)n1	7	-2	-4	0	14
COC(=O)C1=C(C)Nc2[nH]c(=S)[nH]c(=O)c2C1c1ccc(O)cc1 (stereo unspecified)	-10	0	25*	0	13
CCn1c(SCC(=O)Nc2ccc(C)cc2)nnc1-c1ccccn1	1	6	-1	-5	9
Cc1[nH]n(-c2ccccc2)c(=O)c1Sc1ccc(Cl)cc1	10	10	4	-4	9
O=c1cc(CSc2nc(NCc3ccccc3)c3ccccc3n2)nc2ccc(Cl)cn12	11	-8	-1	5	42*
Nn1c(C2COc3ccccc3O2)n[nH]c1=S (stereo unspecified)	7	-13	2	-5	35*
O=C(Cc1cc(=O)[nH][nH]1)N/N=C/c1cccc(Cl)c1Cl	-5	2	-2	-10	35*!
O=C1CN(C(=O)COC(=O)CNC(=O)c2ccc(Cl)cc2)c2ccccc2N1	-7	0	9	-1	8
